# According to ChEMBL document CHEMBL4219143, “Synthesis, structure-activity relationships and preliminary mechanism study of N-benzylideneaniline derivatives as potential TLR2 inhibitors” (Bioorg Med Chem, 2018):
# The source made the active and inactive calls. The rule behind the calls is not given here.
# Key:
# [1] = molecular target: Toll-like receptor 2 (Homo sapiens) (UniProt O60603); test: Antagonist activity at human TLR2 expressed in HEK-blue cells assessed as inhibition of Pam3CSK4-induced NF-kappaB activation-mediated SEAP production at 25 uM after 24 hrs by Quanti-blue-based assay; assay type: cell-based
# Outline: (§1)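 HEK-Blue hTLR2 cells in DMEM with 10% serum and antibiotics, plated at 4 × 10⁴ cells per well for 24 h. Medium then replaced with compound plus agonist for 24 h at 37 °C. Agonists (final): Pam₃CSK₄ 10 ng/ml (TLR1/2), Pam₂CSK₄ 10 ng/ml (TLR2/6), Poly I:C 10 µg/ml (TLR3). Supernatant mixed 1:1 with Quanti-Blue; SEAP read at OD 620 nm after 15–30 min.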
# [2] = molecular target: Toll-like receptor 2 (Homo sapiens) (UniProt O60603); test: Antagonist activity at human TLR2 expressed in HEK-blue cells assessed as inhibition of Pam3CSK4-induced NF-kappaB activation-mediated SEAP production at 50 uM after 24 hrs by Quanti-blue-based assay; assay type: cell-based; outline: as §1
# [3] = molecular target: Toll-like receptor 2 (Mus musculus) (UniProt Q9QUN7); test: Antagonist activity at TLR2 in mouse Raw 264.7 cells assessed as decrease in Pam3CSK4-induced iNOS levels at 40 uM after 24 hrs relative to positive control; assay type: cell-based
# Outline: (§2)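 Raw 264.7 cells in RPMI 1640 with 10% serum and antibiotics, plated at 8 × 10⁴ cells per well for 24 h. Compound and TLR agonist (Pam₃CSK₄ for TLR1/2, Pam₂CSK₄ for TLR2/6) added, then incubated 24 h. Nitric oxide in supernatant detected with DAN (0.05 mg/ml in 0.62 M HCl), 15 min in the dark.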
# [4] = molecular target: Toll-like receptor 3 (Homo sapiens) (UniProt O15455); test: Antagonist activity at human TLR3 expressed in HEK-Blue assessed as inhibition of poly 1:C-induced NF-kappaB activation-mediated SEAP production at 25 uM after 24 hrs by Quanti-blue-based assay; outline: as §1
# [5] = molecular target: Toll-like receptor 2 (Homo sapiens) (UniProt O60603); test: Antagonist activity at human TLR2 expressed in HEK-Blue cells assessed as inhibition of Pam3CSK4-induced TLR2 upregulation at 10 uM by Western blot analysis; assay type: cell-based
# Outline: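 HEK-Blue hTLR2 cells treated with compound and Pam₃CSK₄ at 400 ng/ml. Lysed in RIPA buffer with 1% PMSF; proteins run on SDS-PAGE and transferred to PVDF. Membranes blocked with 5% milk in TBST. Probed overnight at 4 °C with anti-TLR2 (1:250) and anti-GAPDH (1:2000), then HRP secondary (1:2500) 1 h at RT. Detected by ECL.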
# [6] = molecular target: Toll-like receptor 2 (Homo sapiens) (UniProt O60603); test: Antagonist activity at TLR2 in human PBMC assessed as inhibition of Pam3CSK4-induced TNFalpha signalling at 10 uM after 24 hrs by ELISA relative to control; assay type: cell-based
# Outline: (§3)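 Human PBMC seeded at 2.5 × 10⁵ cells per well in RPMI 1640 with 10% FBS and 1% penicillin/streptomycin. Cells treated with compound plus Pam₃CSK₄ 10 ng/ml for 24 h at 37 °C, 5% CO₂. Supernatants stored frozen at −80 °C. TNF-α measured by sandwich ELISA against recombinant human standards, each sample in triplicate.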
# [7] = molecular target: T1, TLR2/TLR6 (Homo sapiens) (UniProt O60603+Q9Y2C9); test: Antagonist activity at human TLR2/6 expressed in HEK-blue cells assessed as inhibition of Pam2CSK4-induced NF-kappaB activation-mediated SEAP production at 25 uM after 24 hrs by Quanti-blue-based assay; assay type: cell-based; outline: as §1
# [8] = molecular target: Toll-like receptor 2 (Homo sapiens) (UniProt O60603); test: Antagonist activity at TLR2 in human PBMC assessed as inhibition of Pam3CSK4-induced TNFalpha signalling after 24 hrs by ELISA; assay type: cell-based; outline: as §3
# [9] = molecular target: T2, Toll-like receptor 1/2 (Homo sapiens) (UniProt O60603+Q15399); test: Antagonist activity at human TLR1/2 expressed in HEK-blue cells assessed as inhibition of Pam3CSK4-induced NF-kappaB activation-mediated SEAP production at 25 uM after 24 hrs by Quanti-blue-based assay; assay type: cell-based; outline: as §1
# [10] = Cytotoxicity against HEK-Blue cells up to 100 uM after 24 hrs by MTT assay; assay type: cell-based; conditions: human
# Outline: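 HEK-TLR2 cells in DMEM with 10% FBS, plated at 4 × 10⁴ cells per well for 24 h. Compound plus Pam₃CSK₄ (final 10 ng/ml) added, then incubated 24 h. MTT (5 mg/ml in PBS) added for 3 h at 37 °C. Formazan dissolved in DMSO; absorbance read at 490 nm.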
# [11] = molecular target: TLR2/TLR6 (Mus musculus) (UniProt Q9QUN7+Q9EPW9); test: Antagonist activity at TLR2/TLR6 in mouse Raw 264.7 cells assessed as decrease in Pam2CSK4-induced iNOS levels at 40 uM after 24 hrs relative to positive control; assay type: cell-based; outline: as §2
# [12] = molecular target: T2, Toll-like receptor 1/2 (Homo sapiens); test: Antagonist activity at human TLR1/2 expressed in HEK-blue cells assessed as inhibition of Pam3CSK4-induced IL-8 mRNA expression at 100 uM preincubated for 1 hr followed by Pam3CSK4 induction measured after 1 hr by qRT-PCR method relative to control; assay type: cell-based
# [13] = molecular target: T1, TLR2/TLR6 (Homo sapiens); test: Antagonist activity at human TLR2/6 expressed in HEK-blue cells assessed as inhibition of Pam2CSK4-induced IL-8 mRNA expression at 100 uM preincubated for 1 hr followed by Pam2CSK4 induction measured after 1 hr by qRT-PCR method relative to control; assay type: cell-based
# Chain of Toll-like receptor 2 (Homo sapiens) (O60603 whole entry): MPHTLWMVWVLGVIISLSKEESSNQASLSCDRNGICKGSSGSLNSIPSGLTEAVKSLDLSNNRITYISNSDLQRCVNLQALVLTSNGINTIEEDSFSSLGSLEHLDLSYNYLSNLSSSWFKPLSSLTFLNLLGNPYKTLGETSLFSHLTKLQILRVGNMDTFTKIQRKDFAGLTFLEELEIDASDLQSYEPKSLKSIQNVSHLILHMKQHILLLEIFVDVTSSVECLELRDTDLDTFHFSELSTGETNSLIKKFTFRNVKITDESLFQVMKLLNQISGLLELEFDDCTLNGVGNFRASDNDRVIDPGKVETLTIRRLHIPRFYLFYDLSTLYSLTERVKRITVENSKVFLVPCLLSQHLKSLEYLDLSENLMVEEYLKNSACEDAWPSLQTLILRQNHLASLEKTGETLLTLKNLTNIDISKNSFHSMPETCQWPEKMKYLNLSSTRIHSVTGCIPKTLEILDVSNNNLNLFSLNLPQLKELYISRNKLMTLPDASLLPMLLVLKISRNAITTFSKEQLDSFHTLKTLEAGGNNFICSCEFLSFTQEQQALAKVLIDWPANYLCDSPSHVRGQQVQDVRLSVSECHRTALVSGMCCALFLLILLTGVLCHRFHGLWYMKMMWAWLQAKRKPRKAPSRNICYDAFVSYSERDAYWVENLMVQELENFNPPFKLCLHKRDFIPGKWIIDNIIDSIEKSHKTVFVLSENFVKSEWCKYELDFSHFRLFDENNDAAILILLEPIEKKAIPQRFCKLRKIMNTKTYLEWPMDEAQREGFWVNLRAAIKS
# Chain of Toll-like receptor 2 (Mus musculus) (Q9QUN7 whole entry): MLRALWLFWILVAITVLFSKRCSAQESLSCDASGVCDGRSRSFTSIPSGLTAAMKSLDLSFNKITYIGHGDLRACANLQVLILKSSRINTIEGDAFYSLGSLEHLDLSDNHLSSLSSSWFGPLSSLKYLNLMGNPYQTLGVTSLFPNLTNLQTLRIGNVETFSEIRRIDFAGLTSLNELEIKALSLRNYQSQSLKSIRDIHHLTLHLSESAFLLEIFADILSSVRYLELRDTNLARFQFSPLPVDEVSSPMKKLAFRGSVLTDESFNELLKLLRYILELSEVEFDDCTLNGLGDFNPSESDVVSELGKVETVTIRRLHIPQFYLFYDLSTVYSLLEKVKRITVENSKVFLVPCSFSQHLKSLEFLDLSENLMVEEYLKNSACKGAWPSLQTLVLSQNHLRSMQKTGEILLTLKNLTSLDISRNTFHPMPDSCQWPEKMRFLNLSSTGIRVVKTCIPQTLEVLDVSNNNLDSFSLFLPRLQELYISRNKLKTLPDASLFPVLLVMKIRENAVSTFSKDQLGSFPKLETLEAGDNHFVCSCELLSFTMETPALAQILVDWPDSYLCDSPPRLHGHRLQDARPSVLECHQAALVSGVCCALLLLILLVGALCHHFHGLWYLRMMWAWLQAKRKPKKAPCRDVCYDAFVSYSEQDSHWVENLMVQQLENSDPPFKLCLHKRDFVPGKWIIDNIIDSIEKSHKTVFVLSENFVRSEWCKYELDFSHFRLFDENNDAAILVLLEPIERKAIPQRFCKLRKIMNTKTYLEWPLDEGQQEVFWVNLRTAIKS
# Chain of Toll-like receptor 3 (Homo sapiens) (O15455 whole entry): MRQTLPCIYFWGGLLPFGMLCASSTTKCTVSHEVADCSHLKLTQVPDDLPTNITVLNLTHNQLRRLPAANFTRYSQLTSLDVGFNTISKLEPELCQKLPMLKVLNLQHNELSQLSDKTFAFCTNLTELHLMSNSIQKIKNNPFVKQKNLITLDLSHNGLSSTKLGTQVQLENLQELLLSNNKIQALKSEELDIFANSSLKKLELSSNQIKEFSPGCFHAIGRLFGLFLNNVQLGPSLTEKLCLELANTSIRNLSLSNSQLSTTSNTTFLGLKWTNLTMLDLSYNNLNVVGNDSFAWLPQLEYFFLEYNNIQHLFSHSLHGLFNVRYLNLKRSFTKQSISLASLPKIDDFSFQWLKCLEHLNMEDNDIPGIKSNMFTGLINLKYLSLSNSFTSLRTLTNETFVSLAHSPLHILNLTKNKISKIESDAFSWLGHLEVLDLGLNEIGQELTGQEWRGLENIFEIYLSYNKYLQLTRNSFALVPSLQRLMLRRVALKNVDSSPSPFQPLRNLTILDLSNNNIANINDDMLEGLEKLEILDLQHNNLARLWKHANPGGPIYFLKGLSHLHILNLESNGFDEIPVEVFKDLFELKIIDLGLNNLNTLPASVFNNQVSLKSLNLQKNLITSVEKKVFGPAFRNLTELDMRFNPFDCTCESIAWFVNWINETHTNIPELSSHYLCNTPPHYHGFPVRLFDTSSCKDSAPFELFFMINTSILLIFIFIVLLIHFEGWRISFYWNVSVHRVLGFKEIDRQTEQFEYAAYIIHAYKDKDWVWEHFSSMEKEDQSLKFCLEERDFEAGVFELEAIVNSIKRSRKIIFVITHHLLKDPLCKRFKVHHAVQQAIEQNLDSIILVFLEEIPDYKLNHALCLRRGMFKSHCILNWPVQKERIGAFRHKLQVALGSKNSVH
SMILES,inhibition [1],inhibition [2],further results
COc1ccc(/N=C/c2cccc(O)c2O)cc1,17%,44.9%,–
COc1cccc(/C=N/c2ccc(-c3ccccc3)cc2)c1,0%,0%,–
O=C(O)c1ccc(C(F)(F)F)cc1/N=C/c1c(O)ccc2ccccc12,2.53%,0%,–
COc1ccc(/N=C/c2ccc(O)c(OC)c2)cc1,0%,0%,–
COc1cc(/C=N/c2cc(N)cc(C(=O)O)c2)ccc1O,0%,0%,–
Cc1c(/N=C/C=C/c2ccccc2)cccc1C(=O)O,1.74%,14.4%,–
COc1cccc(/C=N/c2ccc(O)cc2)c1,0.74%,56.4%,–
COc1cccc(/N=C/c2ccc(C(F)(F)F)cc2)c1,7.27%,0.28%,–
Oc1ccc(/N=C/c2c(O)ccc3ccccc23)cc1,0%,0%,–
Oc1ccc(/N=C/C=C/c2ccccc2)cc1,27.5%,95.8%,–
COc1cccc(/C=N/c2cccc(C(=O)O)c2C)c1,0.99%,1.61%,–
COc1cc(/C=N/c2ccc(O)cc2)ccc1O,7.51%,62.7%,–
C(=C\c1ccccc1)/C=N/c1ccc(-c2ccccc2)cc1,5.63%,3.1%,–
COc1ccc(/N=C/c2cccc(OC)c2OC)cc1,0%,0%,–
Cc1c(/N=C/c2ccc(C(F)(F)F)cc2)cccc1C(=O)O,0%,0%,–
COc1ccc(/N=C/C=C/c2ccccc2)cc1,3.99%,15.1%,–
COc1ccc(/N=C/c2cccc(OC)c2O)cc1,3.77%,45.6%,–
FC(F)(F)c1ccc(/C=N/c2ccc(-c3ccccc3)cc2)cc1,5.07%,0.75%,–
COc1ccc(/N=C\c2c[nH]c3ccccc23)cc1,2.11%,0%,–
O=C(O)c1ccc(C(F)(F)F)cc1/N=C\c1c[nH]c2ccccc12,0.33%,5.77%,–
O=C(O)c1cccc(/N=C/c2cccc(O)c2O)c1,5%,9.05%,–
COc1ccc(/N=C/c2c(O)ccc3ccccc23)cc1,3.66%,0%,–

# Continued, in another order:
inhibition [1],inhibition [2],SMILES,further results
24.2%,64.1%,CCOc1cccc(/C=N/c2ccc(-c3ccccc3)cc2)c1O,–
0%,0%,Cc1cccc(/N=C/c2c(O)ccc3ccccc23)c1C(=O)O,–
2.72%,0%,O=C(c1ccccc1)c1ccccc1/N=C/c1c(O)ccc2ccccc12,–
1.86%,30%,COc1cccc(/C=N/c2ccccc2C(=O)c2ccccc2)c1O,–
2.39%,2.58%,Cc1c(/N=C\c2c[nH]c3ccccc23)cccc1C(=O)O,–
3.09%,22.9%,O=C(c1ccc(Cl)cc1)c1ccccc1/N=C/c1c(O)ccc2ccccc12,–
0%,23.7%,COc1cccc(/C=N/c2cccc(C(=O)O)c2)c1O,–
6.93%,19.4%,CCOc1cccc(/C=N/c2cccc(C(=O)O)c2)c1O,–
2.39%,27.8%,CCOc1cccc(/C=N/c2cccc(C)c2C(=O)O)c1O,–
0%,0%,O=C(O)c1cccc(/N=C/c2c(O)ccc3ccccc23)c1,–
5.77%,75.7%,CCOc1cccc(/C=N/c2ccc(O)cc2)c1O,–
35.5%,70.7%,CCOc1cccc(/C=N/c2ccccc2C(=O)c2ccc(Cl)cc2)c1O,–
0%,0%,Cc1c(/N=C/c2c(O)ccc3ccccc23)cccc1C(=O)O,–
23.3%,75.3%,COc1cccc(/C=N/c2ccc(-c3ccccc3)cc2)c1O,–
5.43%,38%,CCOc1cccc(/C=N/c2cccc(C(=O)O)c2C)c1O,–
14.9%,91.1%,COc1cccc(/C=N/c2ccc(O)cc2)c1O,–
8.33%,35.2%,CCOc1cccc(/C=N/c2ccc(OC)cc2)c1O,–
0%,19.2%,COc1cccc(CNc2ccccc2C(=O)c2ccc(Cl)cc2)c1O,–
2.35%,3.8%,C(=N/c1ccc(-c2ccccc2)cc1)/c1c[nH]c2ccccc12,–
66.8%,95.1%,COc1cccc(/C=N/c2ccccc2C(=O)c2ccc(Cl)cc2)c1O,inhibition [3]: > 70%; inhibition [4]: inactive; inhibition [5]: 50%; inhibition [6]: 90%; inhibition [7]: Active; inhibition [8]: Dose-dependent effect; inhibition [9]: Active; Activity [10]: Non-Toxic; inhibition [11]: > 70%
44%,98.8%,Oc1ccc(/N=C/c2cccc3ccccc23)cc1,–
14.9%,51.8%,COc1cccc(/C=N/c2cccc(C(=O)O)c2C)c1O,inhibition [12]: > 50%; inhibition [13]: > 50%
5.35%,1.41%,Oc1ccc2ccccc2c1/C=N/c1ccc(-c2ccccc2)cc1,–
3.59%,49%,CCOc1cccc(/C=N/c2ccccc2C(=O)c2ccccc2)c1O,–
15%,21.2%,Cc1cccc(/N=C/c2cccc(O)c2O)c1C(=O)O,–
5.21%,1.97%,COc1ccc(/N=C/c2cccc3ccccc23)cc1,–
2.39%,0%,COc1cc(/C=N/c2ccc(-c3ccccc3)cc2)ccc1O,–
0%,0%,C(=N\c1ccc(-c2ccccc2)cc1)/c1cccc2ccccc12,–
